Source: PubChem (several laboratories)
Diaphorase inh: diaphorase inhibitors and chemical oxidizers, primary screen, counter-screen for diaphorase-coupled primary assays, biochemical, uHTS, resorufin fluorescence; diaphorase resazurin-to-resorufin fluorescence, NADH, 16 min; bacterial (C. kluyveri) enzyme, not human; inhibition, % at 20 µM; hit rate 0.69% among 190,000; AID 1217, 2008;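 active = primary screen inhibition at 20 µM above a set limit, cut at about 50% in these data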
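material = Clostridium kluyveri diaphorase enzyme | amount = 0.14 U/mL diaphorase, enzyme working solution | schedule = incubation 16 min, room temperature | detection = fluorescence of resorufin formed from resazurin, Ex 544/Em 590 nm | benchmarks = positive control minus NADH, DMSO neutral control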
G6PDH CS: L. mesenteroides G6PDH inhibitors, counter-screen for G6PDH-coupled screening assays, biochemical, Leuconostoc mesenteroides enzyme. inhibition, % at 5 µM. Purified L. mesenteroides G6PDH, diaphorase/resazurin coupled fluorescence, 45 min. AID 1020, 2008. glucose-6-phosphate dehydrogenase [Leuconostoc mesenteroides]. hit rate 0.12% among 200,000
Diaph act CS: compounds boosting diaphorase resazurin reduction – biochemical, uHTS, resorufin fluorescence, counter-screen for diaphorase-coupled primary assays, primary screen | Diaphorase/resazurin coupled assay, 16 min; hits give high values; 1 = vehicle wells, 0 = NADH-free wells | hit rate 0.005% among 190,000 | activation factor at 20 µM;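 active = diaphorase activity raised at least twofold by the compound at 20 µM; inactive = activation factor below 2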
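Material: Purified diaphorase enzyme from Clostridium kluyveri | Buffer or medium: 50 mM HEPES pH 7.4 with 4.542 mM MgCl2, 0.005% Tween 20 | Times: 16 min enzyme reaction, ambient temperature | Signal: Red resorufin fluorescence at 544/590 nm excitation/emission | Measure: Increased resorufin signal from activators or reducing compounds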
L major viab: Leishmania major promastigote growth inhibition, primary screen; Leishmania major promastigotes, resazurin fluorescence viability; inhibition, % at 10 µM; hit rate 9% among 200,000; AID 1063, 2008;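 also: promastigotes grown with compound for 44 hours at 28 °C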
WT yeast gro inh: growth inhibition of WT strain, primary screen, mitochondrial fusion inhibitor project, WT and mutant strains, chemical genetic | inhibition, % at 10 µM | mitochondrial fusion phenotypic screen | AID 1362, 2008 | hit rate 2.1% among 190,000; in the data active = inhibition above about 58%; tested in S. cerevisiae
Each line names hits and unclear results; the compound was inactive in the other large screens. Rows were chosen to be rich in hits. Some 11% of all compounds tested hit in one or more screens of this group. Rule as the data show it, unless noted: active = inhibition above about 50%; inactive = the rest.

O=C1CC(c2ccco2)Cc2nc(N3CCN(Cc4ccc5c(c4)OCO5)CC3)ncc21 (configuration not stated)	L major viab 74.7
FC(F)Sc1ccc(NC(=S)NCC2CCCCC2)cc1	WT yeast gro inh 78
COc1ccc(Cl)cc1C(=O)Nc1cccc(-c2ccc3nncn3n2)c1	none
Cc1cc(C(=O)COC(=O)c2ccc[nH]c2=O)c(C)n1C	none
COCCNC(=S)N/N=C(\C)c1cccc([N+](=O)[O-])c1	none
O=C(O)CCn1cc(/C=C2\NC(=S)N(c3ccccc3)C2=O)c(-c2ccc(Br)cc2)n1	none
Cc1nn(CC(=O)OCC(=O)Nc2c(C(C)C)cccc2C(C)C)c(C)c1[N+](=O)[O-]	L major viab 51
Cc1cc(C)n(CC(O)Cn2c3ccccc3c3ccccc32)c(=O)n1 (configuration not stated)	none
CCOC(=O)c1c(C)[nH]c(C(=O)C(C)OC(=O)c2oc3ccccc3c2COC)c1C (configuration not stated)	none
CCOC(=O)CC(NS(=O)(=O)Cc1ccccc1)c1ccc(C)cc1 (configuration not stated)	L major viab 59
O=C1CN(CC(=O)Nc2ccc(SC(F)F)cc2)CCN1	none
Cc1c(Br)c([N+](=O)[O-])nn1CCCC(=O)NC(C)c1ccccc1 (configuration not stated)	none
Brc1ccc(-c2csc(N/N=C/c3ccco3)n2)cc1	none
CC(=O)N(NC(=O)c1ccccc1Cl)C1CC(=O)N(c2ccc(C)cc2)C1=O (configuration not stated)	none
Clc1ccc2[nH]cc(-c3nnnn3-c3ccccc3)c2c1	none
Cc1ccc(S(=O)(=O)Nc2cc(C(C(=O)OC(C)C)C(=O)C(F)(F)F)c(O)c3ccccc23)c(C)c1 (configuration not stated)	L major viab 92.0
CC1CN=C(N(C(=O)Nc2ccccc2)c2ccc(F)cc2)S1 (configuration not stated)	none
CC(=O)N1CCCc2cc(S(=O)(=O)N3CCc4ccccc4C3)ccc21	L major viab 98.5
CCCCOC(=O)/C(=C/C=C/c1ccccc1)NC(=O)c1ccccc1	none
CCC(=O)Nc1ccc(C(=O)OCC(=O)c2ccc(C)c([N+](=O)[O-])c2)cc1	none
CCN(CC)S(=O)(=O)c1ccc(N2CCOCC2)c(NC(=O)Cc2ccccc2)c1	none
Cc1noc(C)c1CSc1nnc2cc(C)c3ccccc3n12	none (no result: L major viab, WT yeast gro inh)
Cc1oc(-c2ccc(Cl)cc2)nc1CS(=O)CC(=O)NCCCN(C)C1CCCCC1 (configuration not stated)	L major viab 100
O=C(c1ccc(Cl)cc1)c1ccc(CN2C(=O)c3ccccc3C2=O)o1	none
O/N=C/c1cccnc1Sc1ccccc1	none
COc1ccccc1NS(=O)(=O)c1cccc(C(=O)N/N=C(\C)c2ccc(-n3ccnc3)cc2)c1	L major viab 100
C=CCc1cc(/C=C2/NC(=O)N(CC)C2=O)cc(OCC)c1OCc1ccc(C(=O)O)cc1	none
Cc1cc(C)c2c(N)c3cccc(C)c3nc2n1	L major viab 100
CC(C)OCC1Cn2c(nc3c2c(=O)n(C)c(=O)n3C)O1 (configuration not stated)	none
COc1ccc(OC)c(Nc2ncnc3ccccc23)c1	none
Cc1ccnc(NS(=O)(=O)c2ccc(N=CC3=C(O)CC(C)(C)CC3=O)cc2)n1	WT yeast gro inh 66.7
O=C(O)c1cccc(NC(=S)N/N=C/c2ccccc2OCc2ccc(Br)cc2)c1	Diaphorase inh 51
C=CCNC(=S)Nc1cc(S(=O)(=O)N2CCOCC2)ccc1-n1cncn1	none
C/C(Cc1ccccc1)=N\NC(=O)CNC(=O)c1ccccc1Br	L major viab 62
C=CCNC(=S)NNc1nc2c(c(=O)[nH]1)C1(CCCCC1)Cc1ccccc1-2	none
CC(C)Oc1ccc(CCc2n[nH]c(=S)n2-c2ccccc2)cc1	none
COC(=O)C1=C(C)N(Cc2ccco2)C(=O)/C1=C\c1ccc(N(C)C)cc1	none
Cc1ccc2nc(SC(C)C(=O)Nc3cccc([N+](=O)[O-])c3)[nH]c2c1 (configuration not stated)	L major viab 56.2
COc1cccc(Cn2cnc3c(NS(=O)(=O)c4ccc(Cl)cc4Cl)c(C)c(C)cc32)c1	none
O=C(O)CCNc1nc(-c2ccccc2)nc2ccccc12	none
COc1ccccc1/C=C/CN1CCN(Cc2ccc(F)cc2)C(CCO)C1 (configuration not stated)	L major viab 83
CCOc1cc(C=O)cc(Br)c1OCC(=O)NCCc1ccccc1	none
Cc1ccc2c(c1)c1c(n2CC(O)CNC2CCCCC2)CCCC1 (configuration not stated)	L major viab 101, WT yeast gro inh 93
CCOc1ccc(NC(=S)NN2C(C)CCCC2C)cc1 (configuration not stated)	L major viab 51
CC(C)OC(=O)/C(=C\c1cccc2ccccc12)NC(=O)c1ccccc1	L major viab 91
CCCCNC(=O)N1CCc2ccccc2C1	none
C=CCN1C(c2ccc(Br)cc2)=CS/C1=C(/C#N)c1nnc(N2CCOCC2)n1-c1ccccc1	L major viab 56
CCc1ccc(C(=O)Nc2ccc(OC)c(S(=O)(=O)N3CCOCC3)c2)cc1	none
Cc1cnn(C(=S)NCc2ccc(Cl)cc2)c1	WT yeast gro inh 68.0
C#Cc1ccc([C@@H]2C=C(C(=O)N3CCN(Cc4ccc5c(c4)OCO5)CC3)O[C@H](OCCCCO)C2)cc1	Diaphorase inh 53.2
CC1(C)C(=O)Nc2ccccc2N1C(=O)COC(=O)c1ccc(Cl)c(S(=O)(=O)NCc2ccccc2)c1	L major viab 99
Cc1ccc(NC(=O)CN2C(=O)S/C(=C/c3ccc(-c4cccc(C(=O)O)c4)o3)C2=O)cc1	Diaphorase inh 57.2
Nn1cnnc1N/N=C/c1ccc(Cl)c([N+](=O)[O-])c1	L major viab 53.9
O=C(c1ccc(Cl)cc1)N1CCC(O)(CSc2ccc(Cl)cc2)CC1	WT yeast gro inh 61.4
O=C(Nc1ccc2nc(-c3ccco3)c(-c3ccco3)nc2c1)N1CCN(c2ccccn2)CC1	Diaphorase inh 70
